Hits are enriched below; roughly 4.6% of the tested compounds scored in any of these assays.
OX1R antag-1: blocks the human orexin 1 receptor | AID 485270 | inhibition, % at 6.6 µM | OX1R-expressing cells, FRET antagonist read-out | O43613 | 330,000 compounds, 1.8% hits; in the data active = inhibition mostly above about 38%, no sharp cut-off; inactive = mostly below about 40%;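 also: 0% = agonist challenge alone and 100% = reference antagonist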
TAAR1 ag: agonists of human TAAR1 | Q96RJ0 | CHO RD-HGA16 TAAR1, Fluo-8 calcium fluorescence; vehicle wells 0%, saturating PEA agonist 100% | activation, % at 3 µM | AID 624467 | 360,000 compounds, 0.99% hits;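 active = activation above the mean activation of all test compounds in the run plus 3 SD, cut at about 38% in these data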
Target sequence (Q96RJ0 whole entry, looked up): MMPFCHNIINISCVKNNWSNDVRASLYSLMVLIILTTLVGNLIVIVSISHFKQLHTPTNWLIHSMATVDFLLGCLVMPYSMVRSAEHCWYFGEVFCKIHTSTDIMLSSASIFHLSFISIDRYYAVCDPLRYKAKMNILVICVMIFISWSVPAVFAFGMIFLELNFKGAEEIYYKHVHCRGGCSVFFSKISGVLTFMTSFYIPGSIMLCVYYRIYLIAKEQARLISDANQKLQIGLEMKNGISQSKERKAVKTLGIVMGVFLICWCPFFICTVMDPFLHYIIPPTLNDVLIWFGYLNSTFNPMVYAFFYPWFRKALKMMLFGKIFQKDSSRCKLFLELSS
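System: CHO-derived RD-HGA16 cells with stable Gα16 and human TAAR1. Times: 17-24 h plating, Fluo-8 75 min 37 °C, 30 min RT. Measured by: calcium-sensitive Fluo-8 signal, excitation 470-495, emission 515-575 nm. Read-out basis: % activation relative to PEA EC100 response. Control set: DMSO and PEA EC100. Repeats: no replicates (n 1).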
CHO parental Ca: signal in parental CHO cells, OX1R antagonist counter-screen; inhibition, % at 5.6 µM; AID 463079; parental CHO-K1, ATP-induced calcium, Fluo-8 fluorescence; 330,000 compounds, 0.63% hits;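 active = inhibition above that plate's mean sample inhibition plus 3 SD, cut at about 26% in these data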;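 also: 0% = ATP-challenged DMSO wells and 100% = DMSO wells without ATP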
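Test system: untransfected parental CHO cell line; also added: ATP stimulus; dosing: 5.6 µM, single dose; signal: calcium-sensitive Fluo-8 fluorescence; measure: percent inhibition of ATP-evoked calcium rise, normalized to controls; benchmarks: low control ATP plus DMSO, high control DMSO only; replication: one well per compound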
OX1R antag-2: human HCRTR1 antagonism. O43613. CHO/OX1R cells, Fluo-8 calcium fluorescence, orexin A. inhibition, % at 5 µM. 330,000 compounds, 0.43% hits. AID 434989;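 active = inhibition above its plate's threshold, mean inhibition of all tested compounds on the plate plus 3 SD, cut at about 37% in these data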;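 also: 0% = orexin A challenge wells and 100% = SB-334867-A antagonist wells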
GPR7 antagonist: antagonists of human GPR7 (neuropeptides B/W receptor 1); inhibition, % at 4.4 µM; P48145; AID 1861; 290,000 compounds, 1.1% hits; GPR7-expressing cells, fluorescence antagonist assay; in the data active = inhibition above about 16%, passing the limit was not always enough;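 also: cells stimulated with the agonist NPW; 0% = agonist with vehicle and 100% = vehicle without agonist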
TAAR1 antag: antagonists of human TAAR1. Q96RJ0. CHO RD-HGA16 TAAR1, Fluo-8 calcium fluorescence, antagonist. inhibition, % at 3 µM. 360,000 compounds, 1.5% hits. AID 624466;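 active = inhibition above a per-plate cutoff, the mean inhibition of test compounds on that plate plus 3 SD, cut at about 49% in these data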;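 also: 0% = DMSO plus EC80 beta-PEA response and 100% = DMSO alone without agonist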
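test system = CHO RD-HGA16 cells bearing hTAAR1 | replication = singlicate | controls = DMSO-only wells and EC80 β-PEA-stimulated wells | reagent = EC80 β-phenethylamine stimulus | read-out basis = percent inhibition of PEA-evoked calcium signal, max/basal emission ratio | schedule = seeding 17-24 h prior, 75-min 37 °C, 30-min RT dye loading | signal = kinetic Fluo-8 calcium fluorescence measurement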
nonsel antag count: nonselective antagonism, TAAR1 counter-screen | shares compounds with TAAR1 antag | counterscreen cell line, calcium fluorescence, antagonist mode | 2,400 compounds, 77% hits | inhibition, % at 3 µM; in the data active = inhibition above about 22%;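 also: CHO-Ga16 host cells stimulated with ATP at an EC80 level; 0% = agonist EC80 plus vehicle and 100% = vehicle without agonist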
TAAR1 antag conf: human TAAR1 antagonism, confirmed; shares compounds with TAAR1 antag; TAAR1-expressing cells, fluorescence antagonist read-out; inhibition, % at 3 µM; 2,400 compounds, 40% hits; AID 651785; in the data active = inhibition above about 49%;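 also: CHO-Ga16 host cells challenged with agonist PEA near its EC80; 0% = agonist at EC80 plus vehicle and 100% = vehicle with no agonist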
Ga16 ag counter: nonselective Ga16 agonism, counter-screen; shares compounds with TAAR1 antag; Ga16-expressing cells, calcium fluorescence, agonist counterscreen; activation, % at 3 µM; 2,400 compounds, 18% hits; AID 651953; in the data active = activation above about 12%;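 also: 0% = vehicle wells and 100% = saturating stimulus response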
TAAR1 ag count: TAAR1 agonism, antagonist counter-screen. AID 651955. 2,400 compounds, 2% hits. hTAAR1 cell line, fluorescence activation, agonist mode. activation, % at 3 µM. shares compounds with TAAR1 antag; in the data active = activation above about 37%;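 also: CHO cells stably expressing TAAR1 with calcium dye readout; 0% = DMSO vehicle and 100% = full agonist response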
An asterisk follows results filed as active; . = not tested or not shown.

SMILES | OX1R antag-1 | TAAR1 ag | CHO parental Ca | OX1R antag-2 | GPR7 antagonist | TAAR1 antag | nonsel antag count | TAAR1 antag conf | Ga16 ag counter | TAAR1 ag count
CCOc1ccccc1N1CCN(C(=O)c2cc(S(=O)(=O)N(C)C)ccc2N2CCCC2)CC1 | -0.7 | 18.9 | -12.5 | -26.9 | . | 56.8* | 19.5 | 46.9 | 9.4 | 9.5
O=C(Cc1cccs1)N/N=C\c1ccc([N+](=O)[O-])s1 | 46.6 | 13.6 | -12.4 | -14.0 | 1.4 | -2.9 | . | . | . | .
COc1ccccc1Nc1nnc(SCc2cc(=O)n3cc(C)ccc3n2)s1 | 19.3 | 15.7 | -12.8 | -14.7 | -9.9 | 69.2* | 29.9* | 44.8 | 8.9 | 7.5
C[C@@H]1CN([C@H](C)CO)C(=O)c2cc(Br)cnc2O[C@@H]1CN(C)Cc1ccc(-c2ccccc2)cc1 | . | -0.6 | . | . | . | -16.6 | . | . | . | .
Cc1cccc(CN2C(=O)[C@H]3Cc4c([nH]c5ccccc45)C(C)(C)N3C2=O)c1 | 16.7 | 9.7 | -19.3 | -32.2 | . | 60.5* | 24.1* | 25.9 | 2.4 | 1.9
Oc1ccccc1OCCOc1ccccc1OCCOc1ccccc1O | 16.4 | 10.2 | 13.0 | 20.0 | -0.1 | 79.3* | 34.8* | 55.2* | 9.4 | 8.6
COC(=O)Nc1ccc2c(c1)N(C(=O)CCN(C)C)c1ccccc1CC2 | 17.0 | 2.1 | -14.1 | -16.1 | 13.5 | -8.9 | . | . | . | .
COc1cccc(NC(=O)c2cc(-c3ccccn3)nc3ccccc23)c1 | 11.3 | 18.0 | -17.6 | -6.9 | . | 56.3* | 27.9* | 42.4 | 6.7 | 3.6
Cc1onc(-c2ccccc2Cl)c1C(=O)NCc1nnnn1-c1ccc(F)c(F)c1 | . | 0.5 | . | . | . | 1.3 | . | . | . | .
Cn1c(=O)c2cc(NC(=O)NCc3ccccc3)ccc2n1C/C=C/c1ccccc1 | . | 2.0 | . | . | . | -21.7 | . | . | . | .
COc1cc(OC)c(-c2nnc3n(CCc4ccccc4)c(=O)c4ccccc4n23)cc1OC | -1.7 | 18.3 | -7.0 | -25.4 | -10.9 | 68.3* | 26.1* | 34.9 | 7.4 | 9.5
COc1cc(NC(=O)CCc2c(C)noc2C)c(C(=O)O)cc1OC | . | 2.4 | . | . | . | 1.9 | . | . | . | .
Cc1ccc(C)c(-c2cc(C(=O)Nc3cccnc3)c3ccccc3n2)c1 | 38.3 | 4.4 | -15.9 | -26.1 | -16.9 | 60.7* | 24.7* | 49.0* | 13.0* | 18.4
O=C(N/N=C/c1sc(N2CCOCC2)nc1-c1ccccc1)c1ccc(O)cc1 | 16.4 | 1.7 | -14.0 | -7.1 | 7.7 | 22.1 | . | . | . | .
COc1ccccc1NCC(O)COc1ccc(C(C)(C)C)cc1 (stereo not drawn) | -0.7 | -2.5 | -2.1 | -28.4 | -12.8 | 17.0 | . | . | . | .
O=C1N[C@@H](Cc2ccccc2)COC(=O)[C@H](Cc2ccc(F)cc2)CC/C=C/C[C@H]1CC(=O)N(CCO)Cc1ccccc1 | 3.8 | 27.4 | -2.2 | 3.9 | . | 65.7* | 17.1 | 26.4 | 4.9 | 3.5
Cc1sc2ncnc(N3CCC(C(=O)N(C)CC(=O)Nc4ccccc4Br)CC3)c2c1C | 24.4 | 9.5 | -31.2 | -25.2 | -11.3 | 63.5* | 26.8* | 43.9 | 9.4 | 7.9
COc1cccc(/C=N\NC(=O)C2C(=O)NCC2c2ccccc2)c1O (stereo not drawn) | 23.1 | 2.6 | -13.2 | 6.7 | -0.4 | -9.8 | . | . | . | .
CC1(C)OC(=O)C2=C(C[C@@H](C3CCCCC3)O[C@H]2c2ccc(Cl)cc2)O1 | . | 5.4 | . | . | . | 50.4* | 4.2 | 12.9 | 6.8 | 14.4
Cc1ccc(-c2nc3ccccc3[nH]2)cc1NC(=S)NC(=O)c1ccccc1Br | 86.8* | 7.2 | -18.9 | 38.6 | -3.8 | 69.9* | 35.8* | 47.1 | 5.6 | -0.3
CC(C)C[C@H](NC(=O)C1CC1)C(=O)N1CCC[C@H]1C(=O)NCc1ccccc1 | . | -0.6 | . | . | . | 2.4 | . | . | . | .

Source: PubChem
